Read-outs that look alike come from different tables or passages of the source.
Tests used:
TOV21G tumors [1] = experiment: OXA-11 with cisplatin in TOV21G tumors in nude mice; type: in vivo; details: cisplatin given alone, 5 mg/kg
TOV21G cells [2] = experiment: Apoptosis, caspase 3/7 activity; type: cell-based, human; details: read-out: EC50 promotion of apoptosis, 3-D culture
pFAK [Y397] [3] = biological target: T1, pFAK [Y397] (Mus musculus, UniProt P34152); experiment: pFAK [Y397] immunohistochemistry in RIP-Tag2 liver and tumors; type: in vivo; details: 2 h after one 20-mg/kg dose
TOV21G tumors [4] = experiment: Tumor growth inhibition, TOV21G xenografts in nude mice; type: in vivo, mouse
Summary of the method: (§1)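 TOV21G or MDA-MB-361 cells were implanted subcutaneously in athymic nude mice and grown to a standardized size (n = 8 per group). Test compound was given daily by gavage at 20–120 mg/kg for 3 weeks. Tumor size was measured and body weight recorded during treatment.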

[5] = test system: liver metastases of pancreatic neuroendocrine tumors; experiment: Liver metastasis in RIP-Tag2 mice; type: in vivo, mouse
Summary of the method: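 RIP-Tag2 transgenic mice (C57BL/6 background) were treated for 3 weeks from age 14 weeks with vehicle (20 % Trappsol daily), test compound 20 mg/kg daily, anti-VEGFR-2 antibody DC101 1 mg ip twice weekly, or both. At 17 weeks, visible liver metastases were scored at autopsy. Micrometastases (≥2 adjacent SV40 T-antigen-positive cells) were counted and sized in two 80-μm liver sections per mouse; n = 19–24 per group.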

TOV21G cells [6] = details: read-out: EC50 inhibition of proliferation, 3-D culture, 7 days
FAK [7] = biological target: T2, FAK (Homo sapiens, UniProt Q05397); experiment: Cellular mechanistic FAK inhibition, MDA-MB-361 cell lysates; type: cell-based; details: read-out: OXA-11 IC50 (nM) for FAK, MDA-MB-361 breast adenocarcinoma metastasis cells
KDR = KDR (Homo sapiens, UniProt P35968)
pFAK [Y397] [8] = biological target: T1, pFAK [Y397]; experiment: pFAK [Y397] ELISA in RIP-Tag2 tumors; type: in vivo; details: 4 h after a single 40-mg/kg dose
Summary of the method: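 14-week-old RIP-Tag2 mice received no treatment, one 40 mg/kg dose of test compound, or 20 % Trappsol, 4 or 8 h before sampling. Mice were perfused with PBS, and tumors were removed and frozen. Total FAK and pFAK [Y397] were measured by ELISA, with pancreas of RIP-Tag2-negative littermates as control; n = 4–12 per group.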

IGROV1 cells [9] = experiment: Apoptosis, caspase 3/7 activity; type: cell-based, human; details: read-out: EC50 promotion of apoptosis, 3-D culture
PYK2 = PYK2 (Homo sapiens, UniProt Q14289); experiment: Cell-based kinase assay in cell lysates
MDA-MB-361 breast tumors = experiment: Tumor growth inhibition, MDA-MB-361 xenografts in mice; type: in vivo, mouse
Summary of the method: as §1

FAK [10] = biological target: FAK (Rattus norvegicus, UniProt O35346); experiment: Cellular mechanistic FAK inhibition, RMC cell lysates; type: cell-based; details: read-out: OXA-11 IC50 (nM) for FAK, RMC kidney mesangial cells
FAK [11] = experiment: Cellular mechanistic FAK inhibition, MDCK cell lysates; type: cell-based; details: read-out: OXA-11 IC50 (nM) for FAK, Dog, MDCK kidney epithelial cells
SRC = SRC (Homo sapiens, UniProt P12931); experiment: Cell-based kinase assay in cell lysates
[12] = Tolerability / maximum tolerated dose in RIP-Tag2 mice; type: in vivo
[13] = Tolerability in xenograft-bearing athymic nude mice; type: in vivo, mouse; details: 20–120 mg/kg daily for 3 weeks
Summary of the method: as §1

pFAK [Y397] [14] = biological target: T3, pFAK [Y397] (Homo sapiens, UniProt Q05397); experiment: pFAK [Y397] sandwich ELISA in IGROV1 cells; type: cell-based; details: read-out: IC50 of pFAK [Y397] inhibition; IGROV1 ovarian cancer cells in vitro
IGROV1 cells [15] = details: read-out: EC50 inhibition of proliferation, 3-D culture, 7 days
Aurora kinase A = Aurora kinase A (Homo sapiens, UniProt O14965)
FAK [16] = biological target: T2, FAK; experiment: Cell-based kinase assay in cell lysates
[17] = test system: eight human tumor cell lines; details: read-out: EC50 inhibition of proliferation in 3-D culture
pFAK [Y397] [18] = biological target: T3, pFAK [Y397]; experiment: PK/PD of pFAK [Y397] inhibition in xenograft tumors; type: in vivo, mouse
Summary of the method: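 TOV21G cells were implanted subcutaneously in athymic nude mice and grown to a standardized size. Mice got a single gavage dose of test compound (40–120 mg/kg in 20 % Trappsol) or vehicle. From 2 to 24 h later, tumor pFAK [Y397] was measured by ELISA alongside plasma drug levels. Time points were 4, 8 and 24 h after 80 or 120 mg/kg.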

pFAK [Y861] = pFAK [Y861] (Mus musculus, UniProt P34152); experiment: pFAK [Y861] immunohistochemistry in RIP-Tag2 liver and tumors; type: in vivo; details: for reduction of pFAK [Y861] staining in liver sinusoids: RIP-Tag2 mice
Summary of the method: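 RIP-Tag2 mice got one 20 mg/kg dose of test compound or 20 % Trappsol. pFAK [Y861] immunofluorescence was examined in liver sinusoids and tumors at 6 time points from 1 to 24 h (n = 4 mice per time point). Tissues were perfusion-fixed with 1 % PFA and frozen sections were stained; the time course gave a tissue half-life of inhibition.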

FAK [19] = biological target: FAK (Mus musculus, UniProt P34152); experiment: Cellular mechanistic FAK inhibition, 4T1 cell lysates; type: cell-based; details: read-out: OXA-11 IC50 (nM) for FAK, 4T1 mammary carcinoma cells
FAK [20] = biological target: T2, FAK; experiment: FAK Omnia Kinase Assay; details: read-out: biochemical IC50 for FAK inhibition
Summary of the method: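 GST-tagged full-length FAK phosphorylated a sulfonamido-oxine (SOX)-containing peptide substrate, read by chelation-enhanced fluorescence (Omnia). Test compound was run as an 11-point threefold serial dilution at final 0.17–10,000 nM or 0.12–7250 nM, in triplicate. IC50 was derived from the curves.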

Aurora kinase B = Aurora kinase B (Homo sapiens, UniProt Q96GD4)
FAK [21] = biological target: T2, FAK; experiment: Kinase Profiling System with ADP-Glo Kinase Assay, 192 kinases; type: biochemical; details: OXA-11 concentration of 100 nM
Insulin receptor = Insulin receptor (Homo sapiens, UniProt P06213); experiment: Cell-based kinase assay in cell lysates
FAK [22] = experiment: Cellular mechanistic FAK inhibition, CMMT cell lysates; type: cell-based; details: read-out: OXA-11 IC50 (nM) for FAK, Monkey, CMMT mammary gland epithelial cells
[23] = TOV21G xenografts, 120 mg/kg daily
[24] = cellular mechanistic IC50, TOV21G cells

Sequence of PYK2 (Q14289 whole entry): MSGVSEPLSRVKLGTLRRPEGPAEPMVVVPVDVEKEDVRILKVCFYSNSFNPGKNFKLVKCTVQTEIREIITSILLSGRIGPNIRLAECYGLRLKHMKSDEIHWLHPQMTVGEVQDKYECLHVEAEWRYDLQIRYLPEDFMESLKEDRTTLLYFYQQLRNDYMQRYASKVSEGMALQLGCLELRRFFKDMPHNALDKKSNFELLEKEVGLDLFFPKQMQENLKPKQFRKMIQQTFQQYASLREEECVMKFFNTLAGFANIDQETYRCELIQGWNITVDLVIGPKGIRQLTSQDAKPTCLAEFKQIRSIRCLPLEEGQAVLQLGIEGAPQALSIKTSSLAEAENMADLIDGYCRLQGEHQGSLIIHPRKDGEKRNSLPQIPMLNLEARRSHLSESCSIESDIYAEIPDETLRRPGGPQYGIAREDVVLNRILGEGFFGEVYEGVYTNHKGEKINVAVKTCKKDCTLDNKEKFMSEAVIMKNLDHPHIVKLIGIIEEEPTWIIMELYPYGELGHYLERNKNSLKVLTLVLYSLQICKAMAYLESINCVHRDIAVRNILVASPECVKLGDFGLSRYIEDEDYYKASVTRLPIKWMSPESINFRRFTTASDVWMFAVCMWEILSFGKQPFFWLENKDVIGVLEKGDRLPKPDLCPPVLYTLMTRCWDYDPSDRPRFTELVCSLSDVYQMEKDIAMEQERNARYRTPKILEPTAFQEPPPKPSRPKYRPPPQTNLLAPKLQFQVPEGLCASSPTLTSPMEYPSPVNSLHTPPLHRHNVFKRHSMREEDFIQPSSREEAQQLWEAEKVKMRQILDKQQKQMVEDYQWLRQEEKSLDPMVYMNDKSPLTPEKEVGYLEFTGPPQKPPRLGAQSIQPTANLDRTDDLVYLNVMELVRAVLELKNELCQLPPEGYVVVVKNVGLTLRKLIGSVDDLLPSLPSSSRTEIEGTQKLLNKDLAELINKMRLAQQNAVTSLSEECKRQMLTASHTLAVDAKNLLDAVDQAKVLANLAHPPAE
Sequence of SRC (P12931 whole entry): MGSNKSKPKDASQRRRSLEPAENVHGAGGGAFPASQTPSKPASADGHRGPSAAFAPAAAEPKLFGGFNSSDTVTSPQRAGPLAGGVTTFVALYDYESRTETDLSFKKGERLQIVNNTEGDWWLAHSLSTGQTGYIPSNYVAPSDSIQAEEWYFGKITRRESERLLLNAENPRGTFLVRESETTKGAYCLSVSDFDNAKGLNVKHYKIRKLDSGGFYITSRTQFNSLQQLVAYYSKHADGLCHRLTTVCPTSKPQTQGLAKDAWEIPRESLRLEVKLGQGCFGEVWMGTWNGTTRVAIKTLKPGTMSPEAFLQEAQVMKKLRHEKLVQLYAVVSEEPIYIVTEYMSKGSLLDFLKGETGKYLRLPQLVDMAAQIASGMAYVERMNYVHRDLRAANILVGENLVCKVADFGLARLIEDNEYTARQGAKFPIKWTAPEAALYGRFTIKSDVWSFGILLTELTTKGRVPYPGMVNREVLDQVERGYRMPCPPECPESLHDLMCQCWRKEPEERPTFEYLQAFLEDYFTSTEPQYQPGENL
Sequence of Aurora kinase A (O14965 whole entry): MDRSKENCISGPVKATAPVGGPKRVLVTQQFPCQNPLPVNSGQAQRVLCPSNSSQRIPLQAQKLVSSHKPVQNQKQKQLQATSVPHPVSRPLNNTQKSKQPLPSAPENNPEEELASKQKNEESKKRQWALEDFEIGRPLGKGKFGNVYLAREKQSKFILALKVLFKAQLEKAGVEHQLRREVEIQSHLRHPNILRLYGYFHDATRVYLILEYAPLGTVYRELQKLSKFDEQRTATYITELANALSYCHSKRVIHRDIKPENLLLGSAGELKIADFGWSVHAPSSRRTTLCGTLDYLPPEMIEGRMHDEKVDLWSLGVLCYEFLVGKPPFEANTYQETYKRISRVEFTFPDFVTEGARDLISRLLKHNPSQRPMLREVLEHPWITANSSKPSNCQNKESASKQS
T3 sequence (Q05397 whole entry): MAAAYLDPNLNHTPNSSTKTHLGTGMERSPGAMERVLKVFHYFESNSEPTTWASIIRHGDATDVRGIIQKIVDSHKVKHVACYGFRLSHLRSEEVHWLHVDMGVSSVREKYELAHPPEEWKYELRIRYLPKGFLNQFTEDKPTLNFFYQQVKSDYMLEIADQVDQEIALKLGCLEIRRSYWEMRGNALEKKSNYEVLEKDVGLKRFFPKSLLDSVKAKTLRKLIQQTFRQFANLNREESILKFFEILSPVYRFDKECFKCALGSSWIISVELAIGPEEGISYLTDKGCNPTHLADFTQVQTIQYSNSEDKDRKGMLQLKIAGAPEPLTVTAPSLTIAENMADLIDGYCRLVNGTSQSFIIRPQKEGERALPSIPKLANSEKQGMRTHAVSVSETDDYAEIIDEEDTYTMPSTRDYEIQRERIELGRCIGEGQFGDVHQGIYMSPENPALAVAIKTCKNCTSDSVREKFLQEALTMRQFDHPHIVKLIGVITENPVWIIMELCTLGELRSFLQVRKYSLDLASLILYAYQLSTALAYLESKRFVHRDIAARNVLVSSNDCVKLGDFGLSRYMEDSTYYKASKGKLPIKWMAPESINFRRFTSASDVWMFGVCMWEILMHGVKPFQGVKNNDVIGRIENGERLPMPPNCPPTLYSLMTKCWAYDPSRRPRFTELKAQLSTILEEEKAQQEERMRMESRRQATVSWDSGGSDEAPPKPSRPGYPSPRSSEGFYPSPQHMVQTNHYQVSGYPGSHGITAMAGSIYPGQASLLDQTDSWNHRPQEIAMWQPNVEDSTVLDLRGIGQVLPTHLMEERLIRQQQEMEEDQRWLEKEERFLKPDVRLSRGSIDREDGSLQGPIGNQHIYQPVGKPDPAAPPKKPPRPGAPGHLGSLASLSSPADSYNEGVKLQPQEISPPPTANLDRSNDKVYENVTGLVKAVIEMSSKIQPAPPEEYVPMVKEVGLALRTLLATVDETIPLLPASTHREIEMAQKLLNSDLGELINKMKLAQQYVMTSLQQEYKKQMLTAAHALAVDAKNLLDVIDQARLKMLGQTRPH
T2 sequence (Q05397 whole entry): as above
T1 sequence (P34152 whole entry): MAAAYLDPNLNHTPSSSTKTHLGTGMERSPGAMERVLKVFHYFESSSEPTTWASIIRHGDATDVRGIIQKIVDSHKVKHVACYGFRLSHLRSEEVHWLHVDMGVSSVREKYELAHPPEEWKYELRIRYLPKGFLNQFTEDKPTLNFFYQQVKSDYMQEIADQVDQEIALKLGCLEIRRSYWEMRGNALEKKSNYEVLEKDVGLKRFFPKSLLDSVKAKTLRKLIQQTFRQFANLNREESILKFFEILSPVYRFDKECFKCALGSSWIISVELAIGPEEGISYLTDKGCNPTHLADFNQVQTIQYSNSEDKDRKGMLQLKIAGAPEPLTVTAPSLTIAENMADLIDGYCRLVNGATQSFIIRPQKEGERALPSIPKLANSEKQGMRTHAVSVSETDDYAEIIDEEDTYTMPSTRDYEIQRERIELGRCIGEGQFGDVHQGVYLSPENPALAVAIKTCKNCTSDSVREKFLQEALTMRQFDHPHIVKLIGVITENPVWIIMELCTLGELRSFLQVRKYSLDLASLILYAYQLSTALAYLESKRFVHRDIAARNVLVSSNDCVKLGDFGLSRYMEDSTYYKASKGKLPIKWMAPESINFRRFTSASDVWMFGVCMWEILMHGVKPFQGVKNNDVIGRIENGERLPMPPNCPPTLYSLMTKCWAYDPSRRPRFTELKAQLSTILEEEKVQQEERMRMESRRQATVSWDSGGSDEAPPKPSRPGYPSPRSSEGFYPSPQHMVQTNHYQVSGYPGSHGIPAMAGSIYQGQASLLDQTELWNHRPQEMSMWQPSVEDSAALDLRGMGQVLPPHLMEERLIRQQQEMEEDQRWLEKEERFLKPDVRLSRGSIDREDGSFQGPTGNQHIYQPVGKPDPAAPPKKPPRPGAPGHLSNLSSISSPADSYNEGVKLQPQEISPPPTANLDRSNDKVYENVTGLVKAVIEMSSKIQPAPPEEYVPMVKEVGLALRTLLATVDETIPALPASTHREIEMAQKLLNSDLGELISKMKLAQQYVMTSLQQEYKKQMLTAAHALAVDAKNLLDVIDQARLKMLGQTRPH
Sequence of pFAK [Y861] (P34152 whole entry, the tested form may be a part): as the sequence (P34152 whole entry) above
Sequence of Aurora kinase B (Q96GD4 whole entry): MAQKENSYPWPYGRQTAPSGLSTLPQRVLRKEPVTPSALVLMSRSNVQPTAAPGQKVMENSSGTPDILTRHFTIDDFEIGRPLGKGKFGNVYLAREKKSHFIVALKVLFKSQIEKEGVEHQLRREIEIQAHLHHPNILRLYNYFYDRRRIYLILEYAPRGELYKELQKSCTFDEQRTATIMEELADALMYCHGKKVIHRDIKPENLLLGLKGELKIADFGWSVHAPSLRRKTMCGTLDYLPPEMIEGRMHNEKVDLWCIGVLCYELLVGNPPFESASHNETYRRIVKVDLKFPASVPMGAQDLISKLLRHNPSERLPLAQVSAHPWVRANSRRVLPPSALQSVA
Sequence of FAK (Mus musculus, UniProt P34152) (P34152 whole entry): as the sequence (P34152 whole entry) above

N.N.[Cl][Pt][Cl] [cisplatin]
effect on pFAK [Y397] in TOV21G-cell tumors (TOV21G tumors [1]): increased pFAK [Y397]

CCOP(=O)(Cc1ccc(Nc2ncc(C(F)(F)F)c(Nc3ccc([C@H]4CC[C@H](N5CCN(C)CC5)CC4)c4c3C(=O)N(C)C4)n2)c(OC)c1)OCC [OXA-11, diethyl (3-methoxy-4-{ [4-({2-methyl-7-[trans-4-(4-methylpiperazin-1-yl)cyclo-hexyl]-3-oxo-2,3-dihydro-1H-isoindol-4-yl}amino)-5-(tri-fluoromethyl)pyrimidin-2-yl]amino}benzyl) phosphonate]
EC50 (TOV21G cells [2]): 31 nM
staining for pFAK [Y397] in RIP-Tag2 tumors (pFAK [Y397] [3]): reduced to nearly undetectable levels
pFAK [Y397] immunofluorescence in liver sinusoids, less than baseline (pFAK [Y397] [3]; RIP-Tag2 mice): 86%
inhibition of tumor growth (TOV21G tumors [4]; [23]): 77%
reduction in size of TOV21G tumors (TOV21G tumors [4]; nude mice, 20–120 mg/kg daily for 3 weeks): 22–67%
mice with liver metastases visible at autopsy ([5]; 17-week old RIP-Tag2 mice after treatment for 3 weeks): 10%
size of liver micrometastases ([5]; RIP-Tag2 mice, 3 weeks treatment): about the same as in the vehicle group
EC50 (TOV21G cells [6]): 9 nM
IC50 (FAK [7]): 20 nM
Fold selectivity for FAK over KDR (KDR; cell lysates): >1000×
selectivity for FAK over KDR (VEGFR-2, FLK1) (KDR; [24]): > 1000 fold
IC50 (KDR; read-out: OXA-11 IC50 (nM), KDR, cellular mechanistic, cell lysates): > 10000 nM
pFAK [Y397] activity in RIP-Tag2 tumors (pFAK [Y397] [8]): significantly reduced
EC50 (IGROV1 cells [9]): 0.5 nM
Fold selectivity for FAK over RSK1/2 (RSK1/2; cell lysates): 26×
selectivity for FAK over RSK1/2 (RSK1/2; [24]): 26 fold
IC50 (RSK1/2; read-out: OXA-11 IC50 (nM), RSK1/2, cellular mechanistic, cell lysates): 260 nM
Fold selectivity for FAK over PYK2 (PYK2; cell lysates): 8×
selectivity for FAK over PYK2 (PYK2; [24]): eightfold
IC50 (PYK2; read-out: OXA-11 IC50 (nM), PYK2, cellular mechanistic, cell lysates): 80 nM
inhibition of MDA-MB-361 tumor growth over 3 weeks (MDA-MB-361 breast tumors; higher daily dose (120 mg/kg)): 95%
inhibition of MDA-MB-361 tumor growth over 3 weeks (MDA-MB-361 breast tumors; lower daily dose (40 mg/kg)): 60%
IC50 (FAK [10]): 18 nM
IC50 (FAK [11]): 32 nM
Fold selectivity for FAK over SRC (SRC; cell lysates): >1000×
selectivity for FAK over SRC (SRC; [24]): > 1000 fold
IC50 (SRC; read-out: OXA-11 IC50 (nM), SRC, cellular mechanistic, cell lysates): > 10000 nM
tolerability ([12]; 40 or 60 mg/kg daily for at least 3 weeks): well tolerated
maximum tolerated dose ([12]; OXA-11 given with DC101): 20 mg/kg
tolerable dosing ([12]; daily): 20 to 60 mg/kg
dose-limiting toxicity [13]: No dose-limiting toxicity
IC50 (pFAK [Y397] [14]): 0.8 nM
EC50 (IGROV1 cells [15]): 0.3 nM
Fold selectivity for FAK over Aurora kinase A (Aurora kinase A; cell lysates): >1000×
selectivity for FAK over aurora kinase A (AURKA) (Aurora kinase A; [24]): > 1000 fold
IC50 (Aurora kinase A; read-out: OXA-11 IC50 (nM), Aurora kinase A, cellular mechanistic, cell lysates): > 10000 nM
Fold selectivity for FAK (FAK) (FAK [16]): 1×
EC50 ([17]; TOV21G, OVCAR3, OVCAR5 and IGROV1 cells (high baseline pFAK [Y397])): 0.3 to 14.5 nM
EC50 ([17]; four other cell lines with lower baseline pFAK [Y397]): > 100 nM
reduction of pFAK [Y397] at 24 h (pFAK [Y397] [18]; TOV21G tumors, single dose 80 or 120 mg/kg, plasma levels back to baseline): approximately 25%
suppression of pFAK [Y397] (pFAK [Y397] [18]; [23]): 61%
EC50 (pFAK [Y397] [18]; read-out: pharmacodynamic EC50 of pFAK [Y397] inhibition, total OXA-11, TOV21G tumors in mice, 4, 8 and 24 h): 102 nM
staining for pFAK [Y861] in RIP-Tag2 tumors (pFAK [Y861]; 2 h after one 20-mg/kg dose): reduced to nearly undetectable levels
tissue half-life of OXA-11 inhibition of pFAK [Y861] (pFAK [Y861]; RIP-Tag2 liver sinusoids, single dose 20 mg/kg): about 4 h
reduction of pFAK [Y861] staining in liver sinusoids (pFAK [Y861]; 1 h after single dose 20 mg/kg): 79%
reduction of pFAK [Y861] staining in liver sinusoids (pFAK [Y861]; 4 h after single dose 20 mg/kg): 57%
reduction of pFAK [Y861] staining in liver sinusoids (pFAK [Y861]; 6 h after single dose 20 mg/kg): 35%
IC50 (FAK [19]): 8 nM
IC50 (FAK [20]): 0.0012 nM
Fold selectivity for FAK over Aurora kinase B (Aurora kinase B; cell lysates): >1000×
selectivity for FAK over aurora kinase B (AURKB) (Aurora kinase B; [24]): > 1000 fold
IC50 (Aurora kinase B; read-out: OXA-11 IC50 (nM), Aurora kinase B, cellular mechanistic, cell lysates): > 10000 nM
inhibition of kinase in biochemical specificity screening (FAK [21]): more than 50%
Fold selectivity for FAK over Insulin receptor (Insulin receptor; cell lysates): >1000×
selectivity for FAK over insulin receptor (IR, INSR) (Insulin receptor; [24]): > 1000 fold
IC50 (Insulin receptor; read-out: OXA-11 IC50 (nM), Insulin receptor, cellular mechanistic, cell lysates): > 10000 nM
IC50 (FAK [22]): 84 nM

Source: publication PMC4651821 (Clinical & experimental metastasis, 2015)
